Key:
MDA-MB-231 cells = experiment: MTT assay, MDA-MB-231; format: cell-based; conditions: Homo sapiens, MDA-MB-231, 48 h
Outline: (§1)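 Cells were STR-authenticated and mycoplasma-tested (HEK was a gift; the others were from a national cell repository). They were cultured with 10 % FBS at 37 °C, with or without 5 % CO2, then plated in 96-well plates and allowed to attach overnight. Test compound was added at increasing concentrations for 48 h. Solubilized MTT formazan absorbance was read at 570 nm. At least three independent experiments were run.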

HeLa cells = experiment: MTT assay, HeLa; format: cell-based; conditions: Homo sapiens, 48 h
Outline: as §1

HCT116 cells [1] = experiment: MTT assay, HCT116; format: cell-based; conditions: Homo sapiens, HCT-116, 48 h
Outline: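 STR-authenticated, mycoplasma-tested HCT116 cells were grown in 10 % FBS medium at 37 °C. They were seeded in 96-well plates, left to attach overnight, and exposed to increasing concentrations of test compound for 48 h. DMSO-treated cells were the control. MTT formazan was solubilized and read at 570 nm. Experiments were repeated thrice, with SEM error bars.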

HEK cells = experiment: MTT assay, normal kidney cells HEK; format: cell-based, Human; conditions: for IC50: Homo sapiens, HEK293, 48 h
Outline: as §1

HCT116 cells [2] = experiment: Foci formation assay; format: cell-based, Human; conditions: HCT116, 12 days, crystal violet
HCT116 cells [3] = experiment: Acridine orange/PI dual staining; format: cell-based, Human; conditions: HCT116, 48 h
HCT116 cells [4] = experiment: Hoechst/PI double staining; format: cell-based, Human; conditions: HCT116, 48 h

SMILES | IC50 (MDA-MB-231 cells) [µM] | IC50 (HeLa cells) [µM] | IC50 (HCT116 cells [1]) [µM] | IC50 (HEK cells) [µM] | colony formation (HCT116 cells [2]) | propidium iodide uptake (live/dead cells) (HCT116 cells [3]) | propidium iodide uptake and nuclear membrane deformation (HCT116 cells [4]) | toxicity towards normal cell lines (HEK cells; HeK)
COc1ccc(-c2cc(C(=O)Nc3ccccc3)c3cc(-c4cc(Cl)ccc4F)ccc3n2)cc1 [Compound 7c, 6-(5-Chloro-2-fluorophenyl)-2-(4-methoxyphenyl)-N-phenylquinoline-4-carboxamide] | > 50 | 42.4 ± 0.37 | 41.8 ± 0.16 | > 50 | – | – | – | –
COc1ccc(-c2cc(C(=O)Nc3ccccc3)c3cc(-c4cc(F)ccc4OC)ccc3n2)cc1 [Compound 7b, 6-(5-Fluoro-2-methoxyphenyl)-2-(4-methoxyphenyl)-N-phenylquinoline-4-carboxamide] | > 50 | 41.6 ± 0.58 | 43.3 ± 0.53 | > 50 | – | – | – | –
COc1ccc(-c2cc(C(=O)Nc3ccccc3)c3cc(-c4cnc(Cl)c(C)c4)ccc3n2)cc1 [Compound 7g, 6-(6-Chloro-5-methylpyridin-3-yl)-2-(4-methoxyphenyl)-N-phenylquinoline-4-carboxamide] | > 50 | > 50 | > 50 | > 50 | – | – | – | –
COc1cccc2c1C(=O)c1c(O)c3c(c(O)c1C2=O)C[C@@](O)(C(=O)CO)C[C@@H]3O[C@H]1C[C@H](N)[C@H](O)[C@H](C)O1 [Doxorubicin, reference compound] | 5.32 ± 0.11 | 5.04 ± 0.41 | 1.26 ± 0.09 | 8.23 ± 0.73 | – | – | – | –
COc1ccc(-c2cc(C(=O)Nc3ccccc3)c3cc(-c4ccccc4)ccc3n2)cc1 [Compound 7a, 2-(4-methoxyphenyl)-N,6-diphenylquinoline-4-carboxamide] | 39.2 ± 0.13 | 41.3 ± 0.06 | 35.6 ± 0.06 | > 50 | inhibit colony formation of colon cancer cells in a concentration dependent manner | propidium iodide uptake in concentration dependent manner | uptake of propidium iodide in concentration dependent manner with nuclear membrane deformation in dead cells | less toxicity towards normal cell lines

More lines, main results first:

IC50 (MDA-MB-231 cells) [µM] | IC50 (HeLa cells) [µM] | IC50 (HCT116 cells [1]) [µM] | SMILES | IC50 (HEK cells) [µM] | colony formation (HCT116 cells [2]) | propidium iodide uptake (live/dead cells) (HCT116 cells [3]) | propidium iodide uptake and nuclear membrane deformation (HCT116 cells [4]) | toxicity towards normal cell lines (HEK cells; HeK)
> 50 | > 50 | 42.5 ± 0.23 | COc1ccc(F)cc1-c1ccc2nc(-c3ccc(F)cc3)cc(C(=O)Nc3ccccc3)c2c1 [Compound 7j, 6-(5-Fluoro-2-methoxyphenyl)-2-(4-fluorophenyl)-N-phenylquinoline-4-carboxamide] | > 50 | – | – | – | –
> 50 | > 50 | > 50 | COc1ccc(-c2cc(C(=O)Nc3ccccc3)c3cc(-c4cc(C)ccc4F)ccc3n2)cc1 [Compound 7f, 6-(2-Fluoro-5-methylphenyl)-2-(4-methoxyphenyl)-N-phenylquinoline-4-carboxamide] | > 50 | – | – | – | –
> 50 | > 50 | 44.2 ± 0.08 | COc1ccc(F)cc1-c1ccc2nc(-c3ccccc3)cc(C(=O)Nc3ccccc3)c2c1 [Compound 7i, 6-(5-Fluoro-2-methoxyphenyl)-N,2-diphenylquinoline-4-carboxamide] | > 50 | – | – | – | –
> 50 | > 50 | > 50 | COc1ccc(-c2cc(C(=O)Nc3ccccc3)c3cc(-c4cccs4)ccc3n2)cc1 [Compound 7e, 2-(4-methoxyphenyl)-N-phenyl-6-(thiophen-2-yl)quinoline-4-carboxamide] | > 50 | – | – | – | –
> 50 | 38.3 ± 0.25 | 39.8 ± 0.11 | COc1ccc(-c2cc(C(=O)Nc3ccccc3)c3cc(-c4ccc(Cl)cc4)ccc3n2)cc1 [Compound 7d, 6-(4-chlorophenyl)-2-(4-methoxyphenyl)-N-phenylquinoline-4-carboxamide] | > 50 | – | – | – | –
46.3 ± 0.18 | 43.3 ± 0.31 | 41.6 ± 0.11 | O=C(Nc1ccccc1)c1cc(-c2ccccc2)nc2ccc(-c3ccccc3)cc12 [Compound 7h, N,2,6-triphenylquinoline-4-carboxamide] | > 50 | – | – | – | –
